{
  "source": "paper PMC2232892",
  "about": "(The Journal of General Physiology, 2000)",
  "key": {"T449Y Shaker channels [1]": {"target": "T1, T449Y Shaker channels (Drosophila melanogaster, UniProt P08510, DEL6-46/T449Y)", "conditions": "ref Heginbotham and MacKinnon 1992; cited from earlier work"}, "T449Y Shaker channels [2]": {"target": "T1, T449Y Shaker channels", "format": "cell-based", "summary_of_the_method": "(§1)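 Oocytes were defolliculated for 60–90 min with 2 mg/ml collagenase in Ca-free OR-2, injected with channel RNA, and held at 18°C in ND-96 with penicillin/streptomycin. Inside-out or outside-out macropatches were recorded 1–5 d later at 20–22°C, filtered at 5 kHz. External solution (mM): 5 KCl, 135 NMDG-Cl, 2 CaCl2, 2 MgCl2, 10 HEPES, pH 7.2. Internal solution: 110 KCl, 25 KOH, 10 EGTA, 10 HEPES, pH 7.2.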"}, "RBK1 (rKv1.1) channels": {"tested_on": "RBK1 (rKv1.1) channels", "conditions": "ref Newland et al. 1992; cited from earlier work"}, "Shaker B, ShB Δ6-46 [3]": {"target": "T2, Shaker B, ShB Δ6-46 (Drosophila melanogaster, UniProt P08510, DEL6-46)", "format": "cell-based", "conditions": "for Kd: read-out: apparent Kd for external TEA block", "summary_of_the_method": "as §1"}, "Shaker B, ShB Δ6-46 [4]": {"target": "T2, Shaker B, ShB Δ6-46", "conditions": "wild-type Shaker channels; ref Heginbotham and MacKinnon 1992; Newland et al. 1992; cited from earlier work"}},
  "note": "Where two headings read alike, the source gives them in different places.",
  "data": [
    {"smiles": "CC[N+](CC)(CC)CC", "note": "[TEA, tetraethylammonium]", "values": [
      {"measurement": "electrical distance of external block", "setting": "T449Y Shaker channels [1]", "value": 0.04},
      {"measurement": "interaction parameter Q (external vs internal TEA)", "setting": "T449Y Shaker channels [2]; K+ solutions", "value": 5.2},
      {"measurement": "current blocked by 2 mM internal TEA", "setting": "T449Y Shaker channels [2]; absence of external TEA", "value": "77 ± 0.4", "unit": "%"},
      {"measurement": "current blocked by 2 mM internal TEA", "setting": "T449Y Shaker channels [2]; presence of 1 mM external TEA", "value": "64 ± 7", "unit": "%"},
      {"measurement": "interaction parameter Q (external vs internal TEA)", "setting": "RBK1 (rKv1.1) channels", "value": 5.3},
      {"measurement": "interaction parameter Q (external TEA antagonism of internal TEA block)", "setting": "Shaker B, ShB Δ6-46 [3]; K+ solutions, 0-100 mM external TEA, Ko = 17 mM, 0 mV", "value": 4.6},
      {"measurement": "interaction parameter Q (external vs internal TEA)", "setting": "Shaker B, ShB Δ6-46 [3]; Rb+ solutions", "value": 1},
      {"measurement": "Kd", "setting": "Shaker B, ShB Δ6-46 [3]; 20 mM internal K+ and 50 mM internal Na+", "value": "7.5 ± 0.85", "unit": "mM"},
      {"measurement": "Kd", "setting": "Shaker B, ShB Δ6-46 [3]; 50 mM internal K+ (data not shown)", "value": "17.6 ± 2.7", "unit": "mM"},
      {"measurement": "Kd", "setting": "Shaker B, ShB Δ6-46 [3]; 115 mM internal Na+ (20 mM K+)", "value": "7.6 ± 1.2", "unit": "mM"},
      {"measurement": "δ (electrical distance of external block)", "setting": "Shaker B, ShB Δ6-46 [4]", "value": "~0.15"}
    ]},
    {"smiles": "CC[N+](CC)(CC)CCOc1cccc(OCC[N+](CC)(CC)CC)c1OCC[N+](CC)(CC)CC", "note": "[gallamine, Gallamine triethiode]", "values": [
      {"measurement": "block by 0.25 mM external gallamine compared with wild-type channels", "setting": "T449Y Shaker channels [2]; same concentration as on wild-type, reduced voltage sensitivity", "value": "considerably more effective"},
      {"measurement": "apparent zδ (voltage dependence of block, Woodhull equation)", "setting": "Shaker B, ShB Δ6-46 [3]; 0.25 mM external gallamine, wild-type channels", "value": 0.28},
      {"measurement": "interaction parameter Q (external gallamine antagonism of internal TEA block)", "setting": "Shaker B, ShB Δ6-46 [3]; K+ solutions, several external gallamine concentrations", "value": 2}
    ]}
  ]
}
